Measured values taken from ChEMBL document CHEMBL3525997, “Debrisoquine metabolism and CYP2D expression in marmoset liver microsomes” (Drug Metab Dispos, 2012).

Assays:
Type in all cases: ADME, Callithrix jacchus
[1] = Drug metabolism in marmoset liver microsomes assessed as 5-hydroxydebrisoquine formation at 500 uM after 180 mins by NMR analysis; details: 3 h
Procedure, shortened: (§1)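 Large-scale incubation to generate metabolites for structural identification. Pooled marmoset liver microsomal protein 4 mg/ml (batch 1), 6 mM NADPH, 50 mM Tris-HCl pH 7.69, total 35 ml. Reaction started with [14C]debrisoquine to a final concentration of 500 µM and incubated for 180 min.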

[2] = Drug metabolism in marmoset liver microsomes assessed as 7-hydroxydebrisoquine formation at 500 uM after 180 mins by NMR analysis; details: 3 h; procedure, shortened: as §1
[3] = Drug metabolism in marmoset liver microsomes assessed as 4-hydroxydebrisoquine formation at 500 uM after 180 mins by NMR analysis; details: 3 h; procedure, shortened: as §1
[4] = Drug metabolism in marmoset liver microsomes assessed as 6-hydroxydebrisoquine formation at 500 uM after 180 mins by NMR analysis; details: 3 h; procedure, shortened: as §1
[5] = Drug metabolism in marmoset liver microsomes assessed as 6,7-hydroxydebrisoquine formation at 500 uM after 180 mins by NMR analysis; details: 3 h; procedure, shortened: as §1
[6] = Drug metabolism in marmoset liver microsomes assessed as 8-hydroxydebrisoquine formation at 500 uM after 180 mins by NMR analysis; details: 3 h; procedure, shortened: as §1
[7] = Drug metabolism in marmoset liver microsomes treated with [14C]debrisoquine at 500 uM after 120 mins by radio-HPLC chromatography; details: 2 h
Procedure, shortened: (§2)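 Pooled male marmoset liver microsomes (5 mg/ml, batch 1) incubated with [14C]debrisoquine 500 µM, NADPH 6 mM, Tris-HCl 50 mM pH 7.69, 37°C, 120 min. Protein precipitated, supernatant injected on C18 reversed-phase HPLC with 10 mM TFA/acetonitrile linear gradient over 40 min. Detection by UV at 211 nm, radioactivity flow detector, and ESI+ LC-MS/MS with product ion spectra.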

[8] = Drug metabolism in marmoset liver microsomes treated with [14C]debrisoquine at 500 uM after 120 mins by LC/MS/MS analysis; details: 2 h; procedure, shortened: as §2
[9] = Drug metabolism in marmoset liver microsomes treated with [14C]debrisoquine at 500 uM after 180 mins by NMR analysis; details: 3 h; procedure, shortened: as §1
[10] = Drug metabolism in marmoset liver microsomes assessed as metabolite MF-1 formation at 500 uM after 120 mins by LC/MS/MS analysis; details: 2 h; procedure, shortened: as §2
[11] = Drug metabolism in marmoset liver microsomes assessed as 4-hydroxydebrisoquine formation at 500 uM after 120 mins by radio-HPLC chromatography; details: 2 h; procedure, shortened: as §2
[12] = Drug metabolism in marmoset liver microsomes assessed as metabolite MF-3 formation at 500 uM after 120 mins by radio-HPLC chromatography; details: 2 h; procedure, shortened: as §2
[13] = Drug metabolism in marmoset liver microsomes assessed as metabolite MF-3 formation at 500 uM after 120 mins by LC/MS/MS analysis; details: 2 h; procedure, shortened: as §2
[14] = Drug metabolism in marmoset liver microsomes assessed as 4-hydroxydebrisoquine formation at 500 uM after 120 mins by LC/MS/MS analysis; details: 2 h; procedure, shortened: as §2
[15] = Drug metabolism in marmoset liver microsomes assessed as metabolite MF-1 formation at 500 uM after 120 mins by radio-HPLC chromatography; details: 2 h; procedure, shortened: as §2

**Q.** For N=C(N)N1CCc2ccccc2C1.O=S(=O)(O)O, which Drug metabolism [1] is on record?
**A.** metabolite_detected

**Q.** What about the Drug metabolism [2] of the same compound?
**A.** metabolite_detected

**Q.** And the Drug metabolism [3]?
**A.** metabolite_detected

**Q.** And the Drug metabolism [4]?
**A.** metabolite_detected

**Q.** And the Drug metabolism [5]?
**A.** metabolite_detected

**Q.** What about the Drug metabolism [6] of the same compound?
**A.** metabolite_detected

**Q.** Which Drug metabolism [7] does the source give for N=C(N)N1Cc2ccccc2C(O)C1 (stereo not given) here?
**A.** metabolite_detected

**Q.** And the Drug metabolism [8]?
**A.** metabolite_detected

**Q.** And the Drug metabolism [9]?
**A.** metabolite_detected

**Q.** With N=C(N)N1CCc2cccc(O)c2C1 as the compound, how does the Drug metabolism [9] read?
**A.** metabolite_detected

**Q.** With N=C(N)N1CCc2cc(O)c(O)cc2C1 as the compound, how does the Drug metabolism [9] read?
**A.** metabolite_detected

**Q.** For N=C(N)N1CCc2c(O)cccc2C1, which Drug metabolism [9] is on record?
**A.** metabolite_detected

**Q.** With N=C(N)N1CCc2cc(O)ccc2C1 as the compound, how does the Drug metabolism [9] read?
**A.** metabolite_detected

**Q.** Which Drug metabolism [9] does the source give for N=C(N)N1CCc2ccc(O)cc2C1 here?
**A.** metabolite_detected

**Q.** For N=[14C](N)N1CCc2ccccc2C1, which Drug metabolism [10] is on record?
**A.** metabolite_detected

**Q.** What about the Drug metabolism [11] of the same compound?
**A.** metabolite_detected

**Q.** And the Drug metabolism [12]?
**A.** metabolite_detected

**Q.** What about the Drug metabolism [13] of the same compound?
**A.** metabolite_detected

**Q.** What about the Drug metabolism [14] of the same compound?
**A.** metabolite_detected

**Q.** And the Drug metabolism [15]?
**A.** metabolite_detected
